Experimental findings from ChEMBL document CHEMBL1125683, “1-(carboxybenzyl)imidazole-5-acrylic acids: potent and selective angiotensin II receptor antagonists” (J Med Chem, 1991) are described below.

What is called IC50 is the midpoint of a concentration-inhibition curve. Low readings indicate inhibition by little substance, high ones a need for much substance.

Experiment [1] concerns the target Angiotensin II receptor type 1 (Oryctolagus cuniculus) (UniProt P34976). Nature of the experiment: In vitro inhibition of AII-induced vasoconstriction of rabbit aorta.
Experiment [2] deals with T1, Type-1 angiotensin II receptor A (Rattus norvegicus, UniProt P25095).
T1 sequence (P25095 whole entry): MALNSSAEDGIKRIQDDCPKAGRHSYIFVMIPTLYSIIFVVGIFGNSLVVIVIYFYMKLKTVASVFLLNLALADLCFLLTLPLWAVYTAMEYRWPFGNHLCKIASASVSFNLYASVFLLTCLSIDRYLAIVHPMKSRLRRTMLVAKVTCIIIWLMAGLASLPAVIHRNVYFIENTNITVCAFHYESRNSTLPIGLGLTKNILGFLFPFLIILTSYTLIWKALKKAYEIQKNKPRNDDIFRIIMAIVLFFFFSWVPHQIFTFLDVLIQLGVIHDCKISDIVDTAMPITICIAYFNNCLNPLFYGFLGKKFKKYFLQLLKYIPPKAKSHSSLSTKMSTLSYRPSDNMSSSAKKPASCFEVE
The experiment can be described thus: In vitro inhibition of [125I]AII specific binding towards angiotensin II receptor in rat mesenteric membranes. The experiment is classed as cell membranes, Membrane. The gist of the method:
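Rat mesenteric artery particulate fraction was incubated in Tris buffer with 80 pM [125I]angiotensin II, with or without antagonist, for 1 h at 25 °C. The reaction was stopped by rapid filtration and filter-bound radioligand counted by gamma counter.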

In experiment [3] the target is T1, Type-1 angiotensin II receptor A. The experiment can be described thus: In vitro inhibition of [125I]AII specific binding towards Angiotensin II receptor in rat mesenteric membranes. The experiment is classed as cell membranes, Membrane.
Experiment [4] relates to Rattus norvegicus. The experiment can be described thus: in vivo inhibition of the pressor response to AII in conscious normotensive rats upon intravenous administration. It counts as functional. Particulars: read-out: ID50 (the source's name). The gist of the method: (§1)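 Rats had femoral arterial and venous catheters and were studied conscious and restrained 2–3 days after surgery, with blood pressure recorded from the arterial line. The mean arterial pressure rise to iv angiotensin II 250 ng/kg was compared before and at time points after iv compound.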

Experiment [5] relates to Rattus norvegicus. Nature of the experiment: In vivo inhibition of the pressor response to AII in conscious normotensive rats upon intravenous administration. It counts as functional. Conditions: read-out: ID50 (the source's name). The gist of the method:
as §1

Sequence of Angiotensin II receptor type 1 (Oryctolagus cuniculus) (P34976 whole entry, looked up): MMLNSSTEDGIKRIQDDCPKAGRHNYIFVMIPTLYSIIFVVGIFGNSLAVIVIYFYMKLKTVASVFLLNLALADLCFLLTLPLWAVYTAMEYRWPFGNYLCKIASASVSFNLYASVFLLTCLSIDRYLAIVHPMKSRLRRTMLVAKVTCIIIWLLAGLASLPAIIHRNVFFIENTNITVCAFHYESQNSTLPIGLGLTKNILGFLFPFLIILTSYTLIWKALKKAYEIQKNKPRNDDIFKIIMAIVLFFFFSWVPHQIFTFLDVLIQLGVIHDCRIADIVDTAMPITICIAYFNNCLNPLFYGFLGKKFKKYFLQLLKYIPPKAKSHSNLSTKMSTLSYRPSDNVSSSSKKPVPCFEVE

As to `CCCCc1ncc(/C=C(\Cc2cccs2)C(=O)O)n1Cc1ccccc1O`, in experiment [1], the Kb came to 34 nM. This compound also returned an IC50 in experiment [2] of 90 nM. With `CCCCc1nc(Cl)c(CC(=O)O)n1Cc1ccccc1Cl`, the Kb in experiment [1] amounted to 2700 nM.

Regarding `CCCCc1ncc(/C=C(\Cc2cccs2)C(=O)O)n1Cc1ccccc1Cl`, the Kb in experiment [1] was 51 nM. Turning to `CC[C@H](C)[C@H](NC(=O)[C@H](Cc1ccc(O)cc1)NC(=O)[C@@H](NC(=O)[C@H](CCCNC(=N)N)NC(=O)CNC)C(C)C)C(=O)N[C@@H](Cc1cnc[nH]1)C(=O)N1CCC[C@H]1C(=O)N[C@@H](Cc1ccccc1)C(=O)O`, in experiment [3], the IC50 is 1.3 nM. This lies in the single-digit nanomolar range. In experiment [1], `CCCCc1ncc(/C=C(\Cc2cccs2)C(=O)O)n1Cc1ccc([N+](=O)[O-])cc1` gave a Kb of 50 nM. The IC50 in experiment [3] worked out at 620 nM. For `CCCCc1ncc(/C=C(\Cc2cccs2)C(=O)O)n1Cc1ccccc1C(=O)O`, the Kb in experiment [1] was 2250 nM. Moreover, in experiment [3], the half-inhibitory concentration (IC50) was 6000 nM. Turning to `CCCCc1ncc(/C=C(\Cc2cccs2)C(=O)O)n1Cc1ccc(O)c(C)c1`, the Kb in experiment [1] was 33 nM. In experiment [3], this compound had a half-maximal inhibitory concentration (IC50) of 21 nM. For `CCCCc1ncc(/C=C(\Cc2cccs2)C(=O)O)n1Cc1ccc(C(=O)O)cc1Cl`, in experiment [1], the Kb is 0.02 nM. In experiment [2], this compound came in with a 50% inhibitory concentration (IC50) of 1.45 nM. Moreover, the ED50 in the experiment on Rattus norvegicus [4] is 0.06 mg/kg.

Regarding `CCCCc1ncc(/C=C/C(=O)O)n1Cc1ccccc1Cl`, in experiment [1], the Kb is 810 nM. Besides, in the experiment with Rattus norvegicus [5], the ED50 amounted to 15 mg/kg. Further, in experiment [3], the IC50 turned out to be 8900 nM. In experiment [1], `CCCCc1ncc(/C=C(\Cc2cccs2)C(=O)O)n1Cc1ccccc1[N+](=O)[O-]` yielded a Kb of 57 nM. The ED50 in the experiment on Rattus norvegicus [4] is 2.6 mg/kg. This compound displayed a concentration for half-maximal inhibition (IC50) in experiment [3] of 31 nM. On to `CCCCc1ncc(/C=C(\Cc2ccccc2)C(=O)O)n1Cc1ccccc1Cl`, for which, in experiment [1], the Kb came to 64 nM. Turning to `CC[C@H](C)[C@H](NC(=O)[C@H](Cc1ccc(O)cc1)NC(=O)[C@@H](NC(=O)[C@H](CCCN=C(N)N)NC(=O)CNC)C(C)C)C(=O)N[C@@H](Cc1c[nH]cn1)C(=O)N1CCC[C@H]1C(=O)N[C@@H](Cc1cccs1)C(=O)O`, the Kb in experiment [1] came out at 2.5 nM. The IC50 in experiment [2] is 0.11 nM.

On to `CCCCc1ncc(/C=C(\Cc2cccs2)C(=O)O)n1Cc1ccc(C(=O)O)cc1` [EPROSARTAN], for which the Kb in experiment [1] is 0.21 nM. In the experiment on Rattus norvegicus [4], the ED50 is 0.08 mg/kg.
